Assay [1] in a line: Inhibition of G9a (unknown origin) by [3H]-SAM incorporation assay. In outline: (§1)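 In vitro methyltransferase activity was quantified with a biotin–avidin microplate kinetic assay based on [3H]-SAM incorporation. G9a was tested up to 1 mM.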
A short description of assay [2]: Inhibition of Escherichia coli DAM by [3H]-SAM incorporation assay. In outline:
as §1

The target of assay [3] is T1, DNA (cytosine-5)-methyltransferase 1 (Homo sapiens, UniProt P26358). The assay is described as follows: Inhibition of human recombinant DNMT1 expressed in […] assessed as inhibition of tritiated methyl incorporation from [3H]-labeled AdoMet into hemimethylated DNA duplex at 500 uM after 2 hrs by liquid scintillation counting analysis relative to control. The assay is classed as cell-based. Put shortly:
(§2)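 Human recombinant DNMT1 transferred tritiated methyl from [3H]-AdoMet onto a short hemimethylated DNA duplex carrying 8 CpGs, and direct incorporation of the radiolabel was measured. Compounds were first screened at a single concentration.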

Another assay concerns DU-145. The assay is described as follows: Cytotoxicity against human DU145 cells after 72 hrs by MTS assay. The assay is classed as functional. Particulars: DU-145, 72 h, read-out: TC50 (the source's name). For orientation: Tetrazolium dyes change colour on reduction, which living cells bring about.
The target in assay [4] is T1, DNA (cytosine-5)-methyltransferase 1. Put plainly: Inhibition of human recombinant DNMT1 expressed in […] assessed as inhibition of tritiated methyl incorporation from [3H]-labeled AdoMet into hemimethylated DNA duplex after 2 hrs by liquid scintillation counting analysis. The assay is classed as cell-based. In outline: as §2
The target in assay [5] is DNA (cytosine-5)-methyltransferase 3A (Mus musculus) (UniProt O88508). Put plainly: Binding affinity to mouse Dnmt3A catalytic domain assessed as inhibition of AdoHcy binding at 0.85 mM by WaterLOGSY spectroscopic analysis.
Assay [6] is described as follows: Inhibition of Spiroplasma M.SssI using unmethylated DNA as substrate after 2 hrs by agarose gel electrophoresis.

From ChEMBL document CHEMBL3108732, “Synthesis and evaluation of analogues of N-phthaloyl-l-tryptophan (RG108) as inhibitors of DNA methyltransferase 1” (J Med Chem, 2014) come the findings set out here.

The structures appear in SMILES notation. Calls of active or inactive are those of the source. No cut-off for these calls is given here. A value given as a limit tells only on which side of the number the result lay.

T1 sequence (P26358 whole entry): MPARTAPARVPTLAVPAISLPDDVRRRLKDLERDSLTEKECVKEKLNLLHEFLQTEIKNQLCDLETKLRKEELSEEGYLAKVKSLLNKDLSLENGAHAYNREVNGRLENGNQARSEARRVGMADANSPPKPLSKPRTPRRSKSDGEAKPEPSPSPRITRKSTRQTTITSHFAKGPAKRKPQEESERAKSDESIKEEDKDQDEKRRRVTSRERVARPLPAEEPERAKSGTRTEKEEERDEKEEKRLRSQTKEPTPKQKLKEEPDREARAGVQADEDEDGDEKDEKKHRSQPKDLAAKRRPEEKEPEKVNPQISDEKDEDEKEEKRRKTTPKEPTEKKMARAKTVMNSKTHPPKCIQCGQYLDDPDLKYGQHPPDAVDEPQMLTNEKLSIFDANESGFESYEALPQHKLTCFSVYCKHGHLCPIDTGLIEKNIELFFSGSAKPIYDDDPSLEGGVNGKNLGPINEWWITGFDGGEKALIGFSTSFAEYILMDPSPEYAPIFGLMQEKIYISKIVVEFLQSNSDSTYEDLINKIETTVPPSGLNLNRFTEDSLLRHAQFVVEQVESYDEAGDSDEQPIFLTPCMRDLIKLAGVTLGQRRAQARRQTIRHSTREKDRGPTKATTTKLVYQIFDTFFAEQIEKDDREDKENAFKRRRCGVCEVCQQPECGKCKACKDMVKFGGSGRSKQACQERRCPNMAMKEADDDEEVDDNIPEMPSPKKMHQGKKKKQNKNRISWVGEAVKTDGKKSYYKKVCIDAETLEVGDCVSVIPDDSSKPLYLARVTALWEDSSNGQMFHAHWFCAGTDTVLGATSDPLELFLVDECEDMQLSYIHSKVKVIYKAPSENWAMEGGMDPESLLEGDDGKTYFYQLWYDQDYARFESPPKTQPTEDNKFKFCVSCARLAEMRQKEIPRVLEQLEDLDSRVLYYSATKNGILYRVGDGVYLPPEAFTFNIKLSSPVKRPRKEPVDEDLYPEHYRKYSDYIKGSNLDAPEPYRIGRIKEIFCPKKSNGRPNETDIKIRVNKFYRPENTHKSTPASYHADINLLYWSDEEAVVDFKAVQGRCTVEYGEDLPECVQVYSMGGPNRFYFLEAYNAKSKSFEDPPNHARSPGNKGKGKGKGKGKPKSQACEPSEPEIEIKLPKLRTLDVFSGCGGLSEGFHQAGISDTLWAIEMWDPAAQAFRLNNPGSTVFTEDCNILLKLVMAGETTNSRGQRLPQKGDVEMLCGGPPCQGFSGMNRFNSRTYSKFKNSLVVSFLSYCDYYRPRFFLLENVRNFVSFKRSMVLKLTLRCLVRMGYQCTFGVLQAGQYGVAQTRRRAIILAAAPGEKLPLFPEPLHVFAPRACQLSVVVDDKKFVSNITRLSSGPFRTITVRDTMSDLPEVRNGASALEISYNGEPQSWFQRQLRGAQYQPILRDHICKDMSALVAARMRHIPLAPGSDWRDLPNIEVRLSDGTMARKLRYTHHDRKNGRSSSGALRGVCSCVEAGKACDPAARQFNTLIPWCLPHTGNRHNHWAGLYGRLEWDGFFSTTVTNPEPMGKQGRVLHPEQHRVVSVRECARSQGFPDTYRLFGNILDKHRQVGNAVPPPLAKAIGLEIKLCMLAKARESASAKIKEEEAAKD

As to `O=C(O)C1C(Cc2c[nH]c3ccccc23)CCN1C(=O)c1ccccc1` (stereo not given), the 50% inhibitory concentration (IC50) in assay [1] is above 1000 µM; in assay [2], above 750 µM. Further, the inhibition in assay [3] worked out at 50%. As to `N[C@@H](Cc1c[nH]c2ccccc12)C(=O)O`, in assay [3], the inhibition entry was “inactive”. Still for that read-out and setting: the result for `O=C(O)CN1C(=O)c2ccccc2C1=O` reads “inactive”.

For the molecule `O=C(O)[C@H]1[C@@H](Cc2c[nH]c3ccccc23)CCN1C(=O)c1ccc2ccccc2c1`, the CC50 in the assay on DU-145 was 130 µM. Besides, the IC50 in assay [4] was determined as 50 µM. As for `O=C(O)C1C(Cc2c[nH]c3ccccc23)CCN1C(=O)c1ccc2ccccc2c1` (stereo not given), the inhibition in assay [3] was determined as 50%. For `O=C(O)[C@H](Cc1cc(=O)[nH]c2ccccc12)N1C(=O)c2ccccc2C1=O`, the inhibition entry in assay [3] is “inactive”. Still for that read-out and setting: the result for `O=C(O)[C@H](Cc1ccccc1)N1C(=O)c2ccccc2C1=O` reads “inactive”. As for `O=C(O)[C@H](Cc1c[nH]c2ccccc12)NSc1ccc([N+](=O)[O-])cc1[N+](=O)[O-]`, the CC50 with DU-145 came to 103 µM. Further, the IC50 in assay [4] turned out to be 40 µM. Regarding `O=C(CN1C(=O)c2ccccc2C1=O)N[C@@H](Cc1c[nH]c2ccccc12)C(=O)O`, in assay [3], the inhibition result was “inactive”. Consider `O=C(O)[C@@H]1[C@H](Cc2c[nH]c3ccccc23)CCN1C(=O)c1ccccc1`, for which the CC50 in the assay on DU-145 was 230 µM. Further, the half-inhibitory concentration (IC50) in assay [4] is 98 µM. As to `O=C(O)[C@H]1[C@@H](Cc2c[nH]c3ccccc23)CCN1C(=O)c1ccccc1`, the CC50 in the assay on DU-145 stood at 232 µM. The IC50 in assay [4] amounted to 73 µM. For the molecule `O=C(O)[C@H](Cc1csc2ccccc12)N1C(=O)c2ccccc2C1=O`, the IC50 in assay [4] came to 230 µM. With `O=C(O)[C@@H]1[C@H](Cc2c[nH]c3ccccc23)CCN1C(=O)c1ccc2ccccc2c1`, the CC50 with DU-145 came to 280 µM. Besides, the IC50 in assay [4] is 128 µM. In the case of `O=C(O)[C@H](Cc1c[nH]cn1)N1C(=O)c2ccccc2C1=O`, the inhibition entry in assay [3] is “inactive”. Same read-out and setting: with `O=C(O)[C@@H](Cc1c[nH]c2ccccc12)CN1C(=O)c2ccccc2C1=O` the entry was “inactive”; with `O=C(O)[C@@H]1[C@H](Cc2c[nH]c3ccccc23)CCN1C(=O)CN1C(=O)c2ccccc2C1=O`, “inactive”. As for `O=C(O)[C@H](Cc1c[nH]c2ccccc12)NSc1ncccc1[N+](=O)[O-]`, in the assay with DU-145, the CC50 came out at 211 µM. Moreover, the half-inhibitory concentration (IC50) in assay [4] was 20 µM. For the molecule `O=C(O)C[C@H](Cc1c[nH]c2ccccc12)N1C(=O)c2ccccc2C1=O`, the inhibition result in assay [3] is “inactive”. As to `O=C(O)[C@H](Cc1c[nH]c2ccccc12)CN1C(=O)c2ccccc2C1=O`, in assay [3], the inhibition result is “inactive”.

As for `O=C(O)[C@H](Cc1c[nH]c2ccccc12)n1c(=O)[nH]c2ccccc2c1=O`, in assay [3], the inhibition result was “inactive”. Take `NC(=O)[C@H](Cc1c[nH]c2ccccc12)N1C(=O)c2ccccc2C1=O`: the inhibition result in assay [3] is “inactive”. On to `O=C(O)[C@@H]1[C@H](Cc2c[nH]c3ccccc23)CCN1Sc1ccc([N+](=O)[O-])cc1[N+](=O)[O-]`, for which, in the assay on DU-145, the CC50 came out at 250 µM. Also, the IC50 in assay [4] came out at 80 µM. For `O=C(O)[C@H](Cc1c[nH]c2ccccc12)N1C(=O)c2ccccc2C1=O`, in the assay with DU-145, the CC50 is 660 µM. In addition, the inhibition in assay [5] was determined as 50%. For the same molecule, the results for the IC50 in assay [6] and in assay [4] were 0.115 µM and 390 µM, respectively.

One may read the IC50 as the concentration needed to halve the response being measured. For orientation: inhibition means the relative decrease from the control value, in per cent.
